Common to all, as to type: functional
For test [1], the system named is Enterococcus faecalis. As to the kind of experiment: Antibacterial activity against gram-positive Enterococcus faecalis EFs327 harboring tet(M) by CLSI method. Summed up:
(§1)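 CLSI broth microdilution MIC in fresh cation-adjusted Mueller Hinton broth, supplemented with defibrinated horse blood where appropriate. Compounds serially diluted in sterile deionized water. Runs accepted when comparator antibiotics against ATCC quality-control strains fell within recommended ranges.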

For test [2], the system named is Klebsiella pneumoniae. As to the kind of experiment: Antibacterial activity against gram-negative Klebsiella pneumoniae KP457 harboring blacTX-M-15 extended spectrum beta-lactamase gene by CLSI method. The gist of the method:
as §1

A further test relates to Enterococcus faecium. Kind of test: Antibacterial activity against gram-positive Enterococcus faecium EFm404 harboring tet(M) by CLSI method. Summed up:
as §1

In another test the test system is Burkholderia cenocepacia. As to the kind of experiment: Antibacterial activity against gram-negative Burkholderia cenocepacia BC240 by CLSI method. Summed up:
(§2)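 Defibrinated horse blood added where appropriate. Compounds serially diluted in sterile deionized water. Strains from ATCC unless otherwise noted. Runs accepted when comparator antibiotics fell within QC ranges for ATCC quality control strains.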

Test [3] deals with Escherichia coli. Kind of test: Antibacterial activity against gram-negative Escherichia coli EC107 by CLSI method. Summed up:
(§3)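 Broth microdilution MIC per CLSI in cation-adjusted Mueller Hinton broth, prepared fresh and held at 4 °C. Defibrinated horse blood added where appropriate. Compounds serially diluted in sterile deionized water. Strains from ATCC unless otherwise noted. Runs accepted when comparator antibiotics fell within QC ranges for ATCC quality control strains.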

The test system of test [4] is Staphylococcus aureus. As to the kind of experiment: Antibacterial activity against gram-positive Staphylococcus aureus SA158 harboring tet(K) by CLSI method. The gist of the method:
as §1

Another test relates to Enterobacter cloacae. Kind of test: Antibacterial activity against gram-negative Enterobacter cloacae EC1603 harboring tet(A) by CLSI method. The gist of the method: as §1
Test [5] relates to Staphylococcus aureus. Kind of test: Antibacterial activity against gram-positive Staphylococcus aureus SA161 harboring tet(M) by CLSI method. Summed up: as §1
Test [6] deals with Streptococcus pneumoniae. Kind of test: Antibacterial activity against gram-positive Streptococcus pneumoniae SP160 harboring tet(M) by CLSI method. The gist of the method:
as §1

In test [7] the test system is Pseudomonas aeruginosa. Kind of test: Antibacterial activity against gram-negative Pseudomonas aeruginosa PA555 by CLSI method. Summed up: as §3
The subject of test [8] is Proteus mirabilis. Kind of test: Antibacterial activity against gram-negative Proteus mirabilis PM385 by CLSI method. The gist of the method:
as §3

Test [9] deals with Escherichia coli. As to the kind of experiment: Antibacterial activity against gram-negative Escherichia coli EC155 harboring tet(A) by CLSI method. The gist of the method:
as §1

In test [10] the test system is Stenotrophomonas maltophilia. As to the kind of experiment: Antibacterial activity against gram-negative Stenotrophomonas maltophilia SM256 by CLSI method. Summed up: as §3
Test [11] has as its system Staphylococcus aureus. As to the kind of experiment: Antibacterial activity against gram-positive Staphylococcus aureus SA101 by CLSI method. Summed up:
as §3

Another test concerns Acinetobacter baumannii. Kind of test: Antibacterial activity against gram-negative Acinetobacter baumannii AB250 by CLSI method. Summed up:
as §3

Test [12] concerns Klebsiella pneumoniae. Kind of test: Antibacterial activity against gram-negative Klebsiella pneumoniae KP194 by CLSI method. The gist of the method: as §3
The test system of test [13] is Klebsiella pneumoniae. Kind of test: Antibacterial activity against gram-negative Klebsiella pneumoniae KP153 harboring tet(A) by CLSI method. Summed up:
as §1

For test [14], the system named is Enterococcus faecalis. As to the kind of experiment: Antibacterial activity against gram-positive Enterococcus faecalis EF159 harboring tet(M) by CLSI method. Summed up:
as §1

Test [15] relates to Streptococcus pneumoniae. As to the kind of experiment: Antibacterial activity against gram-positive Streptococcus pneumoniae SP193 by CLSI method. Summed up: as §3
Test [16] deals with Pseudomonas aeruginosa. Kind of test: Antibacterial activity against gram-negative Pseudomonas aeruginosa PA169 by CLSI method. Summed up:
as §2

Test [17] concerns Proteus mirabilis. As to the kind of experiment: Antibacterial activity against gram-negative Proteus mirabilis PM122 by CLSI method. Summed up: as §2

Results on 6 molecules are retold here after ChEMBL document CHEMBL4007456, “Heterocyclyl Tetracyclines. 1. 7-Trifluoromethyl-8-Pyrrolidinyltetracyclines: Potent, Broad Spectrum Antibacterial Agents with Enhanced Activity against Pseudomonas aeruginosa” (2017).

≈ marks a conversion by molar mass, not a printed value.

`CN(C)[C@@H]1C(O)=C(C(N)=O)C(=O)[C@@]2(O)C(O)=C3C(=O)c4c(O)cc([C@@H]5CCCN5CC5CC5)c(C(F)(F)F)c4C[C@H]3C[C@@H]12`: the MIC in the test with Enterococcus faecalis [1] came out at 1 µg/mL (≈ 1.65 µM); against Klebsiella pneumoniae [2], 16 µg/mL (≈ 26.4 µM); against Enterococcus faecium it was 1 µg/mL (≈ 1.65 µM); in the test with Burkholderia cenocepacia, 16 µg/mL (≈ 26.4 µM); against Escherichia coli [3], 1 µg/mL (≈ 1.65 µM); in the test with Staphylococcus aureus [4] it was 0.125 µg/mL (≈ 0.206 µM). The MIC was 32 µg/mL (≈ 52.8 µM) in the test on Enterobacter cloacae; 1 µg/mL (≈ 1.65 µM) against Staphylococcus aureus [5]; 0.0312 µg/mL (≈ 0.0515 µM) against Streptococcus pneumoniae [6]; more than 32 µg/mL against Pseudomonas aeruginosa [7]; 8 µg/mL (≈ 13.2 µM) against Proteus mirabilis [8]; 2 µg/mL (≈ 3.3 µM) in the test on Escherichia coli [9]. Also, the MIC came out at 4 µg/mL (≈ 6.6 µM) in [10], 0.5 µg/mL (≈ 0.826 µM) in the test on Staphylococcus aureus [11] and 4 µg/mL (≈ 6.6 µM) in the test on Acinetobacter baumannii.

Turning to `CC1CCNC1c1cc(O)c2c(c1C(F)(F)F)C[C@H]1C[C@H]3[C@H](N(C)C)C(O)=C(C(N)=O)C(=O)[C@@]3(O)C(O)=C1C2=O` (some centres undefined), the MIC is 1 µg/mL (≈ 1.77 µM) with Enterococcus faecalis [1]; 1 µg/mL (≈ 1.77 µM) with Klebsiella pneumoniae [2]; 0.5 µg/mL (≈ 0.884 µM) against Enterococcus faecium; 4 µg/mL (≈ 7.07 µM) against Burkholderia cenocepacia; not above 0.0156 µg/mL in the test on Escherichia coli [3]; not above 0.0156 µg/mL in the test with Staphylococcus aureus [4]. In addition, the MIC against Enterobacter cloacae was 2 µg/mL (≈ 3.54 µM); with Staphylococcus aureus [5], 8 µg/mL (≈ 14.1 µM); against Streptococcus pneumoniae [6], not above 0.0156 µg/mL; with Pseudomonas aeruginosa [7], 8 µg/mL (≈ 14.1 µM); against Proteus mirabilis [8], 2 µg/mL (≈ 3.54 µM); in the test with Escherichia coli [9] it was 2 µg/mL (≈ 3.54 µM). The MIC in [10] came to 0.5 µg/mL (≈ 0.884 µM); in the test with Staphylococcus aureus [11] it was 0.125 µg/mL (≈ 0.221 µM); with Acinetobacter baumannii, 1 µg/mL (≈ 1.77 µM).

For the molecule `CN(C)[C@@H]1C(O)=C(C(N)=O)C(=O)[C@@]2(O)C(O)=C3C(=O)c4c(O)cccc4[C@@](C)(O)[C@H]3C[C@@H]12` [TETRACYCLINE], the MIC with Enterococcus faecalis [1] is more than 32 µg/mL; in the test on Klebsiella pneumoniae [2], 8 µg/mL (≈ 18 µM); in the test on Klebsiella pneumoniae [12], 16 µg/mL (≈ 36 µM); against Klebsiella pneumoniae [13] it was more than 32 µg/mL; in the test with Escherichia coli [3], 1 µg/mL (≈ 2.25 µM); against Enterobacter cloacae it was more than 32 µg/mL. In addition, the MIC is more than 32 µg/mL in the test on Staphylococcus aureus [5]; more than 32 µg/mL in the test on Pseudomonas aeruginosa [7]; more than 32 µg/mL in the test with Proteus mirabilis [8]; more than 32 µg/mL with Escherichia coli [9]; more than 32 µg/mL with Enterococcus faecalis [14]; 16 µg/mL (≈ 36 µM) in test [10]. The minimum inhibitory concentration (MIC) is 0.25 µg/mL (≈ 0.563 µM) in the test with Staphylococcus aureus [11], 0.125 µg/mL (≈ 0.281 µM) in the test on Streptococcus pneumoniae [15] and more than 32 µg/mL in the test on Acinetobacter baumannii.

With `CN1CCCCC1c1cc(O)c2c(c1Cl)C[C@H]1C[C@H]3[C@H](N(C)C)C(O)=C(C(N)=O)C(=O)[C@@]3(O)C(O)=C1C2=O` (some centres undefined), the MIC with Klebsiella pneumoniae [12] was 16 µg/mL (≈ 29.3 µM); in the test with Klebsiella pneumoniae [13], 1 µg/mL (≈ 1.83 µM); in the test with Burkholderia cenocepacia, 8 µg/mL (≈ 14.7 µM); with Escherichia coli [3], 0.125 µg/mL (≈ 0.229 µM); with Staphylococcus aureus [4] it was 0.0313 µg/mL (≈ 0.0573 µM); against Staphylococcus aureus [5], 4 µg/mL (≈ 7.33 µM). Moreover, the MIC with Streptococcus pneumoniae [6] turned out to be 0.25 µg/mL (≈ 0.458 µM); with Escherichia coli [9], 1 µg/mL (≈ 1.83 µM); in the test on Pseudomonas aeruginosa [16], 32 µg/mL (≈ 58.6 µM); with Enterococcus faecalis [14], 2 µg/mL (≈ 3.66 µM); in test [10], 1 µg/mL (≈ 1.83 µM); against Staphylococcus aureus [11], 0.25 µg/mL (≈ 0.458 µM). Further, the MIC was not above 0.0156 µg/mL against Streptococcus pneumoniae [15], 1 µg/mL (≈ 1.83 µM) against Proteus mirabilis [17] and 2 µg/mL (≈ 3.66 µM) against Acinetobacter baumannii.

In the case of `CN(C)[C@@H]1C(O)=C(C(N)=O)C(=O)[C@@]2(O)C(O)=C3C(=O)c4c(O)cc(-c5cccnc5)c(Cl)c4C[C@H]3C[C@@H]12`, the MIC in the test on Klebsiella pneumoniae [13] was more than 32 µg/mL; with Burkholderia cenocepacia it was 8 µg/mL (≈ 15.2 µM); in the test on Escherichia coli [3], 2 µg/mL (≈ 3.8 µM); against Staphylococcus aureus [4], 0.125 µg/mL (≈ 0.238 µM); with Staphylococcus aureus [5] it was 1 µg/mL (≈ 1.9 µM); in the test with Streptococcus pneumoniae [6], 8 µg/mL (≈ 15.2 µM). The MIC in the test with Escherichia coli [9] is more than 32 µg/mL; against Pseudomonas aeruginosa [16], more than 32 µg/mL; in the test on Enterococcus faecalis [14] it was 1 µg/mL (≈ 1.9 µM); in test [10] it was 2 µg/mL (≈ 3.8 µM); against Staphylococcus aureus [11], 0.125 µg/mL (≈ 0.238 µM); in the test on Streptococcus pneumoniae [15], 0.25 µg/mL (≈ 0.475 µM). The MIC was 16 µg/mL (≈ 30.4 µM) against Proteus mirabilis [17] and more than 32 µg/mL with Acinetobacter baumannii.

Regarding `CCCN1CCC[C@H]1c1cc(O)c2c(c1C(F)(F)F)C[C@H]1C[C@H]3[C@H](N(C)C)C(O)=C(C(N)=O)C(=O)[C@@]3(O)C(O)=C1C2=O`, the MIC in the test on Enterococcus faecalis [1] amounted to 1 µg/mL (≈ 1.68 µM); in the test with Klebsiella pneumoniae [2], 16 µg/mL (≈ 27 µM); against Enterococcus faecium, 1 µg/mL (≈ 1.68 µM); in the test with Burkholderia cenocepacia it was 16 µg/mL (≈ 27 µM); against Escherichia coli [3], 1 µg/mL (≈ 1.68 µM); in the test on Staphylococcus aureus [4] it was 0.125 µg/mL (≈ 0.211 µM). The MIC against Enterobacter cloacae is 32 µg/mL (≈ 53.9 µM); in the test with Staphylococcus aureus [5], 1 µg/mL (≈ 1.68 µM); against Streptococcus pneumoniae [6], not above 0.0156 µg/mL; against Pseudomonas aeruginosa [7], more than 32 µg/mL; in the test with Proteus mirabilis [8], 8 µg/mL (≈ 13.5 µM); against Escherichia coli [9] it was 2 µg/mL (≈ 3.37 µM). The MIC in test [10] is 4 µg/mL (≈ 6.74 µM); with Staphylococcus aureus [11], 0.25 µg/mL (≈ 0.421 µM); against Acinetobacter baumannii it was 4 µg/mL (≈ 6.74 µM).
